For assay [1], the target named is T1, Alpha-1A adrenergic receptor (Rattus norvegicus) (UniProt P43140).
T1 sequence (whole entry): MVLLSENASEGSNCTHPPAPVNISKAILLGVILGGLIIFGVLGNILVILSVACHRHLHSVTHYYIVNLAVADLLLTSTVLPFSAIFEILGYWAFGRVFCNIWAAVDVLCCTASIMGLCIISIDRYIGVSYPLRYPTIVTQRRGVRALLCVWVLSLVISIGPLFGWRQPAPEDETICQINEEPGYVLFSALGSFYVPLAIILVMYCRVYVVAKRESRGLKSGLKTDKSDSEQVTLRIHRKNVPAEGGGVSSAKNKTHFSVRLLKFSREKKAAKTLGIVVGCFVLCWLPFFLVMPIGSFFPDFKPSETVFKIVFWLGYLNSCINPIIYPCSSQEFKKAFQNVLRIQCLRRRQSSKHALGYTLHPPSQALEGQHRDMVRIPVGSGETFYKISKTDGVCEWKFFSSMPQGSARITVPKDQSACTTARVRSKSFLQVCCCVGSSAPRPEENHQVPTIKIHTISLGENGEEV
The assay is described as follows: Antagonist activity against Alpha-1A adrenergic receptor (-)-noradrenaline-induced contraction of rat prostatic vas deferens. The format is functional, tissue-based. In short, it runs like this:
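Isolated rat prostatic vas deferens with 0.01 μM desipramine in the bath. Isotonic cumulative (–)-noradrenaline curves were run at 30-min intervals: first discarded, second as control, then antagonist equilibrated 30 min before a new curve. pKb by Arunlakshana–Schild from dose ratios of EC50, at 2–3 antagonist concentrations, each tested four times.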

Assay [2] deals with T2, Alpha-1B adrenergic receptor (Rattus norvegicus) (UniProt P15823).
T2 sequence (whole entry): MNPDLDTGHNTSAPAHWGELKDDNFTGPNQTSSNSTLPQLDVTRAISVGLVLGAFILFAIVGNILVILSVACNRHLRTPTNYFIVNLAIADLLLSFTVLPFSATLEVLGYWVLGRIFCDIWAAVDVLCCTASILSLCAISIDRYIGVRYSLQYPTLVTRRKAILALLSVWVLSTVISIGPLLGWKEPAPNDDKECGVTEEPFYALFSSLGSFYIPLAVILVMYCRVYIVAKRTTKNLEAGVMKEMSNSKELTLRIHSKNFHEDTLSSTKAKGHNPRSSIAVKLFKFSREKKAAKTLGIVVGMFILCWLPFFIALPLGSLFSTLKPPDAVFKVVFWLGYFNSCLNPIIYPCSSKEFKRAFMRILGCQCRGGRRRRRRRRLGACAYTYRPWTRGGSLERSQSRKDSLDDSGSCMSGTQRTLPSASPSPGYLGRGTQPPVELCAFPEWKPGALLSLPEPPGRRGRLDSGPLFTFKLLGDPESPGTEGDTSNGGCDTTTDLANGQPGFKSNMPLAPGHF
The assay is described as follows: Antagonism of Alpha-1B adrenergic receptor subtype (-)-phenylephrine-induced contraction of rat spleen. The format is functional, tissue-based. In short, it runs like this:
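Rat spleen, isometric cumulative (–)-phenylephrine curves at 30-min intervals; first discarded, second taken as control. Antagonist was equilibrated 30 min before the next curve.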

In assay [3] the target is T3, Alpha-1D adrenergic receptor (Homo sapiens, UniProt P25100).
T3 sequence (P25100 whole entry): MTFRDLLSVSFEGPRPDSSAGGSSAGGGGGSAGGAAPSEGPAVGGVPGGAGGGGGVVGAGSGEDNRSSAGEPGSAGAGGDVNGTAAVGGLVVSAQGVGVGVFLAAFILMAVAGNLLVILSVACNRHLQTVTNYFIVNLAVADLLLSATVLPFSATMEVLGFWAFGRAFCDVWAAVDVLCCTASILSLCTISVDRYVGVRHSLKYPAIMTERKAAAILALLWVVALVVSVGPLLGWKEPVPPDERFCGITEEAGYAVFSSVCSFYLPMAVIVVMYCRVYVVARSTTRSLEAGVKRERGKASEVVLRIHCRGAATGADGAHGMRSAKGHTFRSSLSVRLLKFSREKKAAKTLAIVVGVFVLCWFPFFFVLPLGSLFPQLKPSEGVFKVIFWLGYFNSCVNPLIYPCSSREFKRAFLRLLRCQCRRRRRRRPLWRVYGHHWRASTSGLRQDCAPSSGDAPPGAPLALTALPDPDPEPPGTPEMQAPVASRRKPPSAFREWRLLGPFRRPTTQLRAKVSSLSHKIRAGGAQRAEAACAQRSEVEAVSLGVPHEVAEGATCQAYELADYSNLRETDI
Briefly: Displacement of [3H]prazosin from human cloned Alpha-1D adrenergic receptor. In short, it runs like this: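 CHO cells stably transfected with each human α1 subtype; 30 μg membrane protein in 50 mM Tris-HCl pH 7.4 with 0.1–0.4 nM [3H]prazosin, 30 min at 25 °C. Competitors 1 pM–10 μM. Nonspecific binding defined with 10 μM phentolamine. Filtration, scintillation counting. Ki by Cheng–Prusoff; 2–3 experiments in triplicate.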
On the technique in general: Loss of bound radioactivity is the signal in a displacement assay; it reports binding, not function.

The next assay deals with D(2) dopamine receptor (Rattus norvegicus, UniProt P61169). The assay is described as follows: Displacement of [3H]spiperone from rat brain Dopamine receptor D2. The procedure, abridged: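 Striata from male Sprague–Dawley rats homogenized in Tris-HCl pH 7.4. Buffer held 10 μM pargiline, 0.1% ascorbic acid, 120 mM NaCl, 5 mM KCl, 2 mM CaCl2, 1 mM MgCl2. Incubated with 0.2–0.6 nM [3H]spiperone for 15 min at 37 °C. Nonspecific binding defined with 1 μM (+)-butaclamol. Filtration, scintillation counting. Ki by Cheng–Prusoff.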
Sequence of D(2) dopamine receptor (P61169 whole entry): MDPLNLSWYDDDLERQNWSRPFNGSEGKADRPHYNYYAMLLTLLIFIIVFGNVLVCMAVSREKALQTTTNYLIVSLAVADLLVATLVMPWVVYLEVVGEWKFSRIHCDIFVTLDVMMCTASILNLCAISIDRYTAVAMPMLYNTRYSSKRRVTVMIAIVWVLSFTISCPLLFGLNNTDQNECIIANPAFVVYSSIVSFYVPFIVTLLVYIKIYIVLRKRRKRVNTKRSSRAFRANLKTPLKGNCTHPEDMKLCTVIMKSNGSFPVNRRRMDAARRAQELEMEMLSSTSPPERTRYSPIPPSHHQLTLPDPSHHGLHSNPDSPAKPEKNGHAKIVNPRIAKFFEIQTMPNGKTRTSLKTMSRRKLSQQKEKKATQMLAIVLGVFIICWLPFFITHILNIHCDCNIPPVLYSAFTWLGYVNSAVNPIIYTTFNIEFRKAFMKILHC

Assay [4] concerns the target T4, Alpha-1D adrenergic receptor (Rattus norvegicus) (UniProt P23944).
T4 sequence (whole entry): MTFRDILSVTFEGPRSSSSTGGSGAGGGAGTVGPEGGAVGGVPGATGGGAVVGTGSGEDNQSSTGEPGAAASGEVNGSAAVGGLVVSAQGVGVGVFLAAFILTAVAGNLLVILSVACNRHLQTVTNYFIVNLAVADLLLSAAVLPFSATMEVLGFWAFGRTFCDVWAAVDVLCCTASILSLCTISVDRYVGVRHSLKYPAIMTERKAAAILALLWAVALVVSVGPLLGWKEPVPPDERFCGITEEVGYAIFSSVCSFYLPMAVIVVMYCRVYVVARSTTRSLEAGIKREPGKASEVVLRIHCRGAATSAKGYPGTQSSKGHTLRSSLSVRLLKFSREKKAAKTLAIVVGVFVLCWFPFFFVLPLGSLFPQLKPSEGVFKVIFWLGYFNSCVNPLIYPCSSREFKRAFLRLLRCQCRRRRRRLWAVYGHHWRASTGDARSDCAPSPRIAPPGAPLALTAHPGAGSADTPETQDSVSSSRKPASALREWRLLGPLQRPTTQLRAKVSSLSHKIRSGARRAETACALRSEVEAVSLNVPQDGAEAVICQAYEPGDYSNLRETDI
Briefly: Alpha-1D adrenergic receptor subtype blocking activity (antagonism) against (-)-noradrenaline-induced contraction of rat thoracic aorta. The format is functional, tissue-based. In short, it runs like this: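 Helicoidal strips of rat thoracic aorta under 1 g tension, bath with 0.01 μM desipramine and 1 μM (±)-propranolol, equilibrated ≥1 h. Cumulative (–)-noradrenaline curves at 30-min intervals: first two discarded, third as control, fourth after 30-min antagonist exposure. pKb by Arunlakshana–Schild from EC50 dose ratios at 2–3 antagonist concentrations, each tested four times.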

For the molecule `O[C@H]1[C@@H](NC[C@H]2COc3ccccc3O2)CC[C@@H]1Oc1ccccc1`, the pKb in assay [1] is 5.65; in assay [2] it was 5.79; in assay [4], 6.92. Besides, the Ki in assay [3] was 0.2 µM; at D(2) dopamine receptor, 2.4 µM.
With `O[C@@H]1[C@H](NC[C@H]2COc3ccccc3O2)CC[C@H]1Oc1ccccc1`, the pKb in assay [1] is 6.55; in assay [2], 7.13; in assay [4] it was 8.17. Also, the Ki on D(2) dopamine receptor was 2.4 µM.
Take `O[C@H]1[C@@H](NC[C@@H]2COc3ccccc3O2)CC[C@@H]1Oc1ccccc1`: the pKb in assay [1] was under 5; in assay [2] it was 5.44; in assay [4] it was 6.65. Further, the Ki is 0.933 µM in assay [3] and 1.12 µM on D(2) dopamine receptor.
In the same order, the values of `O[C@@H]1[C@H](NC[C@@H]2COc3ccccc3O2)CC[C@H]1Oc1ccccc1` are 6.1, 6.83, 7.78, 0.0162 µM and 6.17 µM.

By pKb is commonly meant the negative decadic logarithm of the Kb, by convention in mol/L. Read a low pKb as a high Kb. The term Ki denotes a measure of affinity in units of concentration, obtained from inhibition or displacement.
